Measured values as given in ChEMBL document CHEMBL1153029, “In vitro and in vivo studies of 6,8-(diaryl)imidazo[1,2-a]pyrazin-3(7H)-ones as new antioxidants” (Bioorg Med Chem, 2009).

Assays:
Hamster = assay: Antioxidant activity against microvascular damage in hamster model of cheek pouch submitted to ischemia/reperfusion assessed as inhibition of leaky sites at 3 mg/kg treated by gavage route 30 mins before anesthesia measured after 30 mins of reperfusion by FITC-dextran based microscopy; format: functional; details: Cricetinae, po
Outline: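 Hamsters anesthetized, kept on a-chloralose (100 mg/kg) via the femoral vein, femoral artery cannulated for blood pressure, body temperature 37.5 °C. Compound at 3 mg/kg or solvent given by gavage in 0.2 ml, 3 animals per group. FITC-dextran (150,000 Da) given i.v. at 25 mg/100 g. Cuff ischemia of everted pouch. Leaky sites counted; % inhibition = [1 − mean treated/mean control] × 100.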

[1] = Antioxidant activity assessed as chemical oxidative degradation into 4,4'-(3-aminopyrazine-2,6-diyl)diphenol at 1000 uM after 19 hrs by HPLC; format: functional
Outline: (§1)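 Aerobic oxidation of imidazopyrazinone (10^-3 M) with internal standard (5 × 10^-4 M) in 90:10:0.1 CH2Cl2/isopropanol/DEA. Sealed vial under white light at 23 °C for 19 h. Products quantified by HPLC against calibration curves, detection at 280 nm.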

[2] = Antioxidant activity assessed as chemical oxidative degradation into N-(3,5-bis(4-hydroxyphenyl)pyrazin-2-yl)acetamide at 1000 uM after 19 hrs by HPLC; format: functional; outline: as §1
[3] = Antioxidant activity assessed as chemical oxidative degradation into N-(5-(4-hydroxyphenyl)-3-(4-methoxyphenyl)pyrazin-2-yl)acetamide at 1000 uM after 19 hrs by HPLC; format: functional; outline: as §1
[4] = Antioxidant activity assessed as chemical oxidative degradation into 4-(5-amino-6-(4-(dimethylamino)phenyl)pyrazin-2-yl)phenol at 1000 uM after 19 hrs by HPLC; format: functional; outline: as §1
[5] = Antioxidant activity assessed as chemical oxidative degradation into N-(5-(4-hydroxyphenyl)-3-(4-(trifluoromethyl)phenyl)pyrazin-2-yl)acetamide at 1000 uM after 19 hrs by HPLC; format: functional; outline: as §1
[6] = Antioxidant activity assessed as chemical oxidative degradation into 4-(5-amino-6-phenylpyrazin-2-yl)phenol at 1000 uM after 19 hrs by HPLC; format: functional; outline: as §1
[7] = Antioxidant activity assessed as chemical oxidative degradation into N-(3-(4-(dimethylamino)phenyl)-5-(4-hydroxyphenyl)pyrazin-2-yl)acetamide at 1000 uM after 19 hrs by HPLC; format: functional; outline: as §1
[8] = Stability at pH 7.4 at 80 uM during 1 day by HPLC in presence of linoleic acid and azo-bis-isobutyronitrile; format: physicochemical; details: buffer, pH 7.4, 24 h
[9] = Antioxidant activity assessed as chemical oxidative degradation into 1-(4-(3-amino-6-(4-hydroxyphenyl)pyrazin-2-yl)phenyl)ethanone at 1000 uM after 19 hrs by HPLC; format: functional; outline: as §1
[10] = Antioxidant activity assessed as chemical oxidative degradation into N-(3-(4-acetylphenyl)-5-(4-hydroxyphenyl)pyrazin-2-yl)acetamide at 1000 uM after 19 hrs by HPLC; format: functional; outline: as §1
[11] = Chemical stability after 19 hrs; format: physicochemical; outline: as §1
[12] = Antioxidant activity assessed as chemical oxidative degradation into N-(5-(4-hydroxyphenyl)-3-phenylpyrazin-2-yl)acetamide at 1000 uM after 19 hrs by HPLC; format: functional; outline: as §1
[13] = Antioxidant activity assessed as chemical oxidative degradation into 4-(5-amino-6-(4-methoxyphenyl)pyrazin-2-yl)phenol at 1000 uM after 19 hrs by HPLC; format: functional; outline: as §1
[14] = Antioxidant activity assessed as chemical oxidative degradation into N-(3-(4-fluorophenyl)-5-(4-hydroxyphenyl)pyrazin-2-yl)acetamide at 1000 uM after 19 hrs by HPLC; format: functional; outline: as §1
[15] = Antioxidant activity assessed as chemical oxidative degradation into 4-(5-amino-6-(4-fluorophenyl)pyrazin-2-yl)phenol at 1000 uM after 19 hrs by HPLC; format: functional; outline: as §1
[16] = Antioxidant activity assessed as time required for chemical oxidative degradation of compound at 80 uM by HPLC in presence of linoleic acid; format: functional
[17] = Antioxidant activity assessed as chemical oxidative degradation into benzoic acid at 80 uM by HPLC in presence of linoleic acid; format: functional
[18] = Antioxidant activity assessed as chemical oxidative degradation into N-(5-(4-hydroxyphenyl)pyrazin-2-yl)benzamide at 80 uM by HPLC in presence of linoleic acid; format: functional
[19] = Antioxidant activity assessed as chemical oxidative degradation into 4-(5-aminopyrazin-2-yl)phenol at 80 uM by HPLC in presence of linoleic acid and azo-bis-isobutyronitrile; format: functional
[20] = Antioxidant activity assessed as chemical oxidative degradation into N-(5-(4-hydroxyphenyl)pyrazin-2-yl)benzamide at 80 uM after 18 hrs by HPLC; format: functional
Outline: (§2)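 Imidazopyrazinone mixed 1:1 with standard (8 × 10^-5 M) in 96:4 ACN–EtOH. Kept in the dark at 37 °C and sampled by HPLC hourly for 18 h.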

[21] = Antioxidant activity assessed as chemical oxidative degradation into 4-(5-aminopyrazin-2-yl)phenol at 80 uM after 18 hrs by HPLC; format: functional; outline: as §2
[22] = Antioxidant activity assessed as chemical oxidative degradation into N-(5-(4-hydroxyphenyl)pyrazin-2-yl)benzamide at 80 uM after 18 hrs by HPLC in presence of azo-bis-isobutyronitrile; format: functional
[23] = Antioxidant activity assessed as chemical oxidative degradation into benzoic acid at 80 uM by HPLC in presence of linoleic acid and azo-bis-isobutyronitrile; format: functional
[24] = Antioxidant activity assessed as time required for chemical oxidative degradation of compound at 80 uM by HPLC in presence of azo-bis-isobutyronitrile; format: functional
[25] = Antioxidant activity assessed as chemical oxidative degradation into 4-(5-aminopyrazin-2-yl)phenol at 80 uM after 18 hrs by HPLC in presence of azo-bis-isobutyronitrile; format: functional
[26] = Antioxidant activity assessed as chemical oxidative degradation into N-(5-(4-hydroxyphenyl)pyrazin-2-yl)benzamide at 80 uM by HPLC in presence of linoleic acid and azo-bis-isobutyronitrile; format: functional
[27] = Antioxidant activity assessed as chemical oxidative degradation into 4-(5-aminopyrazin-2-yl)phenol at 80 uM by HPLC in presence of linoleic acid; format: functional
[28] = Antioxidant activity assessed as chemical oxidative degradation into 4-(5-amino-6-(4-(trifluoromethyl)phenyl)pyrazin-2-yl)phenol at 1000 uM after 19 hrs by HPLC; format: functional; outline: as §1

Cc1nc2c(-c3ccc(N(C)C)cc3)[nH]c(-c3ccc(O)cc3)cn-2c1=O
inhibition in vivo at 3 mg/kg (Hamster): 21%

Nc1ncc(-c2ccc(O)cc2)nc1-c1ccc(O)cc1
inhibition in vivo at 3 mg/kg (Hamster): 29%
Activity [1]: 77%

CC(=O)Nc1ncc(-c2ccc(O)cc2)nc1-c1ccc(O)cc1
Activity [2]: 16%

Cc1nc2c(-c3ccccc3)[nH]c(-c3ccc(O)cc3)cn-2c1=O
inhibition in vivo at 3 mg/kg (Hamster): 12%

COc1ccc(-c2nc(-c3ccc(O)cc3)cnc2NC(C)=O)cc1
Activity [3]: 21%

CN(C)c1ccc(-c2nc(-c3ccc(O)cc3)cnc2N)cc1
Activity [4]: 68%
inhibition in vivo at 3 mg/kg (Hamster): 50%

CC(=O)Nc1ncc(-c2ccc(O)cc2)nc1-c1ccc(C(F)(F)F)cc1
Activity [5]: 16%

Nc1ncc(-c2ccc(O)cc2)nc1-c1ccccc1
Activity [6]: 66%
inhibition in vivo at 3 mg/kg (Hamster): 18%

CC(=O)Nc1ncc(-c2ccc(O)cc2)nc1-c1ccc(N(C)C)cc1
Activity [7]: 18%

COc1cc(C(C)=O)ccc1O [APOCYNIN]
inhibition in vivo at 3 mg/kg (Hamster): 40%

O=C(O)c1ccccc1 [BENZOIC ACID]
Stability [8]: Stable

CC(=O)c1ccc(-c2nc(-c3ccc(O)cc3)cnc2N)cc1
Activity [9]: 67%

CC(=O)Nc1ncc(-c2ccc(O)cc2)nc1-c1ccc(C(C)=O)cc1
Activity [10]: 22%

CC(=O)Nc1ncc(-c2ccc(O)cc2)nc1-c1ccccc1
Stability [11]: Stable
Activity [12]: 15%

COc1ccc(-c2nc(-c3ccc(O)cc3)cnc2N)cc1
Activity [13]: 71%
inhibition in vivo at 3 mg/kg (Hamster): 10%

CC(=O)Nc1ncc(-c2ccc(O)cc2)nc1-c1ccc(F)cc1
Activity [14]: 17%

COc1ccc(-c2[nH]c(-c3ccc(O)cc3)cn3c(=O)c(C)nc2-3)cc1
inhibition in vivo at 3 mg/kg (Hamster): 44%

Cc1nc2c(-c3ccc(F)cc3)[nH]c(-c3ccc(O)cc3)cn-2c1=O
inhibition in vivo at 3 mg/kg (Hamster): 34%

Nc1ncc(-c2ccc(O)cc2)nc1-c1ccc(F)cc1
inhibition in vivo at 3 mg/kg (Hamster): 42%
Activity [15]: 76%

Cc1nc2c(-c3ccc(O)cc3)[nH]c(-c3ccc(O)cc3)cn-2c1=O
inhibition in vivo at 3 mg/kg (Hamster): 40%

Cc1nc2c(-c3ccc(C(F)(F)F)cc3)[nH]c(-c3ccc(O)cc3)cn-2c1=O
inhibition in vivo at 3 mg/kg (Hamster): 17%

Oc1ccc(-c2cn3c(O)c(-c4ccccc4)nc3cn2)cc1
Activity [16]: < 6 h
Activity [17]: 27%
Activity [18]: 66%
Activity [19]: 40%
Activity [20]: < 5%
Activity [21]: 9%
Activity [22]: 26%
Activity [23]: 33%
Activity [24]: 5 h
Activity [25]: 44%
Activity [26]: 57%
Activity [27]: 30%

O=C(Nc1cnc(-c2ccc(O)cc2)cn1)c1ccccc1
Stability [8]: Stable

Nc1ncc(-c2ccc(O)cc2)nc1-c1ccc(C(F)(F)F)cc1
Activity [28]: 78%
inhibition in vivo at 3 mg/kg (Hamster): 14%
